Measured values published in ChEMBL document CHEMBL4350961, “Discovery of Pyrrolo[3,2- d]pyrimidin-4-one Derivatives as a New Class of Potent and Cell-Active Inhibitors of P300/CBP-Associated Factor Bromodomain” (J Med Chem, 2019).
Active and inactive are the calls of the source.

Key:
[1] = target: Testis-specific serine/threonine-protein kinase 1 (Homo sapiens) (UniProt Q9BXA7); experiment: Inhibition of recombinant full-length human TSSK1 at 10 uM using KKKVSRSGLYRSPSMPENLNRPR as substrate measured after 120 mins in presence of [gamma33P]ATP by scintillation counting method
[2] = target: Serine/threonine-protein kinase 25 (Homo sapiens) (UniProt O00506); experiment: Inhibition of human STK25 (1 to 308 residues) using RLGRDKYKTLRQIRQ as substrate measured after 40 mins in presence of [gamma33P]ATP by scintillation counting method
Summary of the method: (§1)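 Kinase panel of 422 kinases screened by Eurofins KinaseProfiler at a single test-compound concentration of 10 µM.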

[3] = target: Serine/threonine-protein kinase DCLK2 (Homo sapiens) (UniProt Q8N568); experiment: Inhibition of recombinant human DCAMKL2 (376 to end residues) at 10 uM using KKLNRTLSFAEPG as substrate measured after 40 mins in presence of [gamma33P]ATP by scintillation counting method
[4] = test system: Angiopoietin-1 receptor (Homo sapiens), Q02763 [Q939H,Q940H,Y897S]; experiment: Inhibition of human Tie2 Q939H/Q940H/Y897S mutant (771 to end residues) using EFPIYDFLPAKKK as substrate measured after 40 mins in presence of [gamma33P]ATP by scintillation counting method
Homo sapiens [5] = organism: Homo sapiens; experiment: Inhibition of recombinant full-length human PI3K p110delta/p85alpha N253S mutant at 10 uM using phosphatidylinositol-4, 5-bisphosphate as substrate measured after 40 mins by fluorescence assay
[6] = target: Serine/threonine-protein kinase STK11 (Homo sapiens) (UniProt Q15831); experiment: Inhibition of recombinant full-length human LKB1 at 10 uM using LSNLYHQGKFLQTFCGSPLYRRR as substrate measured after 40 mins in presence of [gamma33P]ATP by scintillation counting method
[7] = target: Tyrosine-protein kinase ABL2 (Homo sapiens) (UniProt P42684); experiment: Inhibition of recombinant human ARG (38 to end residues) at 10 uM using EAIYAAPFAKKK as substrate measured after 40 mins in presence of [gamma33P]ATP by scintillation counting method
[8] = target: Serine/threonine-protein kinase MRCK beta (Homo sapiens) (UniProt Q9Y5S2); experiment: Inhibition of recombinant human MRCKbeta (1 to 473 residues) at 10 uM using KKRNRTLTV as substrate measured after 40 mins in presence of [gamma33P]ATP by scintillation counting method
[9] = target: Bromodomain-containing protein 9 (Homo sapiens) (UniProt Q9H8M2); experiment: Binding affinity to human partial length BRD9 (R130 to V259 residues) expressed in bacterial expression system at 1 uM by BROMOscan assay
Summary of the method: (§2)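 BROMOscan bromodomain cross-screen run by an outside service, compound at 1 µM against 32 recombinant bromodomains. Binding given as percent of control.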

[10] = target: Bromodomain testis-specific protein (Homo sapiens) (UniProt Q58F21); experiment: Binding affinity to human partial length BRDT bromodomain 2 (K250 to E382 residues) expressed in bacterial expression system at 1 uM by BROMOscan assay; summary of the method: as §2
[11] = test system: Homeodomain-interacting protein kinase 2 (Homo sapiens), Q9H2X6 [UNDEFINED MUTATION]; experiment: Inhibition of recombinant human HIPK2 I471N mutant (165 to 564 residues) at 10 uM using myelin basic protein as substrate measured after 40 mins in presence of [gamma33P]ATP by scintillation counting method
[12] = target: CDK3/Cyclin E (Homo sapiens) (UniProt P24864+Q00526); experiment: Inhibition of recombinant full-length human CDK3/cyclinE at 10 uM using histone H1 as substrate measured after 40 mins in presence of [gamma33P]ATP by scintillation counting method; assay type: protein-complex assay
[13] = target: cAMP-dependent protein kinase catalytic subunit alpha (Homo sapiens) (UniProt P17612); experiment: Inhibition of recombinant full-length human PKA at 10 uM using Kemptide as substrate measured after 40 mins in presence of [gamma33P]ATP by scintillation counting method
[14] = target: Muscle, skeletal receptor tyrosine-protein kinase (Homo sapiens) (UniProt O15146); experiment: Inhibition of recombinant human MuSK (530 to end residues) at 10 uM using myelin basic protein as substrate measured after 40 mins in presence of [gamma33P]ATP by scintillation counting method
[15] = target: Tyrosine-protein kinase TXK (Homo sapiens) (UniProt P42681); experiment: Inhibition of human Txk (256 to end residues) using GEEPLYWSFPAKKK as substrate measured after 40 mins in presence of [gamma33P]ATP by scintillation counting method
[16] = target: Serine/threonine-protein kinase Sgk3 (Homo sapiens) (UniProt Q96BR1); experiment: Inhibition of human SGK3 (119 to end residues) using GRPRTSSFAEGKK as substrate measured after 40 mins in presence of [gamma33P]ATP by scintillation counting method; summary of the method: as §1
[17] = target: Leukocyte tyrosine kinase receptor (Homo sapiens) (UniProt P29376); experiment: Inhibition of recombinant human LTK (450 to end residues) at 10 uM using GEEPLYWSFPAKKK as substrate measured after 40 mins in presence of [gamma33P]ATP by scintillation counting method
[18] = test system: Tyrosine-protein kinase Blk (Homo sapiens), P51451 [UNDEFINED MUTATION]; experiment: Inhibition of full-length recombinant human BLK M287V mutant at 10 uM using poly(Glu, Tyr) 4:1 as substrate measured after 40 mins in presence of [gamma33P]ATP by scintillation counting method; summary of the method: as §1
[19] = target: Calcium/calmodulin-dependent protein kinase type II subunit alpha (Homo sapiens) (UniProt Q9UQM7); experiment: Inhibition of recombinant full-length human CaMK2alpha at 10 uM using calmodulin as substrate measured after 40 mins in presence of [gamma33P]ATP by scintillation counting method
[20] = test system: Protein kinase C eta type (Homo sapiens), P24723 [UNDEFINED MUTATION]; experiment: Inhibition of recombinant human PKCeta V108L/G109R/L392Q mutant (2 to end residues) at 10 uM using ERMRPRKRQGSVRRRV as substrate measured after 40 mins in presence of [gamma33P]ATP by scintillation counting method
Homo sapiens [21] = organism: Homo sapiens; experiment: Inhibition of recombinant human Mer H628Q/R794A mutant (557 to 882 residues) at 10 uM using GGMEDIYFEFMGGKKK as substrate measured after 40 mins in presence of [gamma33P]ATP by scintillation counting method
[22] = target: Mitogen-activated protein kinase 8 (Homo sapiens) (UniProt P45983); experiment: Inhibition of recombinant full-length human JNK1alpha1 at 10 uM using ATF2 as substrate measured after 40 mins in presence of [gamma33P]ATP by scintillation counting method
[23] = target: Serine/threonine-protein kinase SIK1 (Homo sapiens) (UniProt P57059); experiment: Inhibition of human SIK (1 to 281 residues) using AMARAASAAALARRR as substrate measured after 40 mins in presence of [gamma33P]ATP by scintillation counting method; summary of the method: as §1

Chain of Bromodomain-containing protein 9 (Homo sapiens) (Q9H8M2 whole entry, the tested form may be a part): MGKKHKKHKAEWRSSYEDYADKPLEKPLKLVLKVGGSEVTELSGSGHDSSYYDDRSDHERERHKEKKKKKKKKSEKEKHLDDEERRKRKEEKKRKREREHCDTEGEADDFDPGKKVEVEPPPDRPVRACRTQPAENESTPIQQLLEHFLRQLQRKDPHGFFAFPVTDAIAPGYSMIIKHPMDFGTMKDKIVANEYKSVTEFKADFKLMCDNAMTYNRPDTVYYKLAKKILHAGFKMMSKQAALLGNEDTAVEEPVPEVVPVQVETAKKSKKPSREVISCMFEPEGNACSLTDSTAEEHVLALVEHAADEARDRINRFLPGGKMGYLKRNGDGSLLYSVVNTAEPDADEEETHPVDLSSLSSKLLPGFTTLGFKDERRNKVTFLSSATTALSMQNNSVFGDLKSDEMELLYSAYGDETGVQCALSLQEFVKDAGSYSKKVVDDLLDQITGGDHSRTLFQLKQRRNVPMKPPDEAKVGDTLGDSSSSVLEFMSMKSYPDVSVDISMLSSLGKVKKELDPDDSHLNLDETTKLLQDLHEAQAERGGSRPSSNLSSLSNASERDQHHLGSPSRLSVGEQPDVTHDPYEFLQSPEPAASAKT
Chain of Calcium/calmodulin-dependent protein kinase type II subunit alpha (Homo sapiens) (Q9UQM7 whole entry): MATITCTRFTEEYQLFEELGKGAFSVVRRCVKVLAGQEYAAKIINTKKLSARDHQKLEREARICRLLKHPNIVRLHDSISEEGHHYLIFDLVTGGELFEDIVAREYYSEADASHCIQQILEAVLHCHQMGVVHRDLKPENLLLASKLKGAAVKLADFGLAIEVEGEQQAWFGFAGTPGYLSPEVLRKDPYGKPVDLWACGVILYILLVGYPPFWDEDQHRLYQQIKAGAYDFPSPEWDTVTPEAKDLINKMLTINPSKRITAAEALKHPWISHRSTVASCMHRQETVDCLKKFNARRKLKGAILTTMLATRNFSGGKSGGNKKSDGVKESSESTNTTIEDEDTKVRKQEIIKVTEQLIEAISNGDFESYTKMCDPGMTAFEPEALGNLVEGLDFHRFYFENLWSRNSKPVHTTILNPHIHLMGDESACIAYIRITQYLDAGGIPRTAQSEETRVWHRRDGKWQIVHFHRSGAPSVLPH
Chain of Leukocyte tyrosine kinase receptor (Homo sapiens) (P29376 whole entry): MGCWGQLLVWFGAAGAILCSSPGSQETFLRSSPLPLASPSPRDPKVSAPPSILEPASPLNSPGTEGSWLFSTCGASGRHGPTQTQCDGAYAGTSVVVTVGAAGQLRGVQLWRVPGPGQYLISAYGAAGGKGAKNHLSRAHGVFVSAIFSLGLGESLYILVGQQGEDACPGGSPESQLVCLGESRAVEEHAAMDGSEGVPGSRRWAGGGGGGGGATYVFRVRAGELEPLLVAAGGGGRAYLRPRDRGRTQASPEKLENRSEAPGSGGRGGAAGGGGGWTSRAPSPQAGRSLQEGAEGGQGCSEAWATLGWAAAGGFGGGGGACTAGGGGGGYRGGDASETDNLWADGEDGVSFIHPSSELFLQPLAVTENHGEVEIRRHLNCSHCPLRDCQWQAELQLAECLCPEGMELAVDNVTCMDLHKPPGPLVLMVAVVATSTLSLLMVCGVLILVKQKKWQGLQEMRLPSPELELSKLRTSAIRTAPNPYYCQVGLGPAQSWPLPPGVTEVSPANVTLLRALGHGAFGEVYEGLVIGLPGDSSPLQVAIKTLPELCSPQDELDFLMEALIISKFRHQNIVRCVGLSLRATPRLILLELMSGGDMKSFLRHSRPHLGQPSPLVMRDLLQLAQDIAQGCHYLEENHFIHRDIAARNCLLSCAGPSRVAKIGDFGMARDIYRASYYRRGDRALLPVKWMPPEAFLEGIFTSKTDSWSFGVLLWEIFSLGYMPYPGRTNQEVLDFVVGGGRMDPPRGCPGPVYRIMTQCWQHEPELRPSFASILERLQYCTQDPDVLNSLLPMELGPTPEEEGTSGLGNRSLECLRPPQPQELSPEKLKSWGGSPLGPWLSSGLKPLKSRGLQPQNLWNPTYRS
Chain of Serine/threonine-protein kinase Sgk3 (Homo sapiens) (Q96BR1 whole entry): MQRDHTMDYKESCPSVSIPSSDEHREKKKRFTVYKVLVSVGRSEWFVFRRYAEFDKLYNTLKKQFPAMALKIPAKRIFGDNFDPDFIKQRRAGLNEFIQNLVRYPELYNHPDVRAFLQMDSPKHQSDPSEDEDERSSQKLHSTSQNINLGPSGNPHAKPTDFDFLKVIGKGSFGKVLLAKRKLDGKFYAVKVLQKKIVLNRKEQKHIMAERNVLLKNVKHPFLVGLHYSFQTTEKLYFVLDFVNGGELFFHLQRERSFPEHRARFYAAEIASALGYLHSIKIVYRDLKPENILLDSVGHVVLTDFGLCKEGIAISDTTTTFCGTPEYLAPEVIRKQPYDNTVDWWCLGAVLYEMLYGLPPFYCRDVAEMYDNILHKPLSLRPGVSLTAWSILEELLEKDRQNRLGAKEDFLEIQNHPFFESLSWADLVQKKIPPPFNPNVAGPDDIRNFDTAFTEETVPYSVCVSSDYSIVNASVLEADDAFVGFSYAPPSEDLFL
Chain of Tyrosine-protein kinase Blk (Homo sapiens), P51451 [UNDEFINED MUTATION] (P51451 whole entry, looked up, stated change not applied): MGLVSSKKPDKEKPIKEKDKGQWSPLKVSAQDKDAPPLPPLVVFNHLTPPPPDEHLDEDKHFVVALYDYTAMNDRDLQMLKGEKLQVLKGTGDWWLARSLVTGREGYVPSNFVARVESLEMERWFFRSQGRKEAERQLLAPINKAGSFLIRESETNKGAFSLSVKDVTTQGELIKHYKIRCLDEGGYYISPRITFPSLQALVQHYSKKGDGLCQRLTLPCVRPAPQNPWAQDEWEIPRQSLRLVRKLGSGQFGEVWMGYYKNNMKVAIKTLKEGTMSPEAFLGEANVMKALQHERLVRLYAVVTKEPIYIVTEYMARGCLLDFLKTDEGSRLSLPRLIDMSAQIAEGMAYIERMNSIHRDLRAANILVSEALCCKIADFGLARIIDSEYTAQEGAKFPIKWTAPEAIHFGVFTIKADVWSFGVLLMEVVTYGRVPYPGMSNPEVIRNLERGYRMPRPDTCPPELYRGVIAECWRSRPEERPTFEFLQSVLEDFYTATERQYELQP
Chain of Protein kinase C eta type (Homo sapiens), P24723 [UNDEFINED MUTATION] (P24723 whole entry, looked up, stated change not applied, the tested form may be a part): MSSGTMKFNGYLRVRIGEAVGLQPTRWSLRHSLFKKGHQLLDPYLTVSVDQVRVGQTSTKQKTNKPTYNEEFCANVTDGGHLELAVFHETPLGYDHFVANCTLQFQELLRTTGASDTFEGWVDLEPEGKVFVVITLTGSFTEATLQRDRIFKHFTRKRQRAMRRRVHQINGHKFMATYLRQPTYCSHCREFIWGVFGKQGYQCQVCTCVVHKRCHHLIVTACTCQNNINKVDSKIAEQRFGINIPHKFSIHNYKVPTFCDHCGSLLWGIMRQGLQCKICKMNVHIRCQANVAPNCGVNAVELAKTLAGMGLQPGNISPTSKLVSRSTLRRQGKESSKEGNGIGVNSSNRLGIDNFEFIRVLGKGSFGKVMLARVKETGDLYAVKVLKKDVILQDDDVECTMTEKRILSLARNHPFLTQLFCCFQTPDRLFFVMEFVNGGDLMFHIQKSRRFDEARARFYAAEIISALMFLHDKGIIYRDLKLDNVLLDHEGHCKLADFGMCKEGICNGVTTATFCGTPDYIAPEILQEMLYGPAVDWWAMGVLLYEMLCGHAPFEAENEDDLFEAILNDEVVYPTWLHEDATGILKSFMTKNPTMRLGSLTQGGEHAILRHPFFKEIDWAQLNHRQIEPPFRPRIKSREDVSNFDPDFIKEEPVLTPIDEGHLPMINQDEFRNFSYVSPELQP
Chain of Muscle, skeletal receptor tyrosine-protein kinase (Homo sapiens) (O15146 whole entry): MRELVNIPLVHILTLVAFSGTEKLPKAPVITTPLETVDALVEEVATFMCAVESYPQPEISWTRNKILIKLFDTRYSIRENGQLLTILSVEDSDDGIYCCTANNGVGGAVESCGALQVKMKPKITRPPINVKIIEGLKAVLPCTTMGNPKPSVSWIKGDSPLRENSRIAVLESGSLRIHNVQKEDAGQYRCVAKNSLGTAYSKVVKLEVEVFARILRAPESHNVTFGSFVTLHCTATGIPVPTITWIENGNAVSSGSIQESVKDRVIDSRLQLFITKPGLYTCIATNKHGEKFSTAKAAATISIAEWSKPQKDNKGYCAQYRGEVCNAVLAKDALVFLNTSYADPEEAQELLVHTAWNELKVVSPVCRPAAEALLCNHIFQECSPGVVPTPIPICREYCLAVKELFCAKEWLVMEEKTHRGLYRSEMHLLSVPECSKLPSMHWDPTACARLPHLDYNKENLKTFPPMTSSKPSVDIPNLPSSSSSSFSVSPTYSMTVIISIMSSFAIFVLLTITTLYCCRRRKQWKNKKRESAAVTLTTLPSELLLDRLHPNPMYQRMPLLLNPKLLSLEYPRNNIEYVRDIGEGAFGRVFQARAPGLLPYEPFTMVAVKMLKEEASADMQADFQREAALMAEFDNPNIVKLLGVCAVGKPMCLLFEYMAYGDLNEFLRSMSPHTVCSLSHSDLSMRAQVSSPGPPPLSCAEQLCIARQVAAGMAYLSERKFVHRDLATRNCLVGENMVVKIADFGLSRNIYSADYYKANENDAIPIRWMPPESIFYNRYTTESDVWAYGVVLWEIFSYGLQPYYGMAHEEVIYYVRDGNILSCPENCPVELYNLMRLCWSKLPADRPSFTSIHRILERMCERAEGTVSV
Chain of Serine/threonine-protein kinase 25 (Homo sapiens) (O00506 whole entry, looked up, the tested form may be a part): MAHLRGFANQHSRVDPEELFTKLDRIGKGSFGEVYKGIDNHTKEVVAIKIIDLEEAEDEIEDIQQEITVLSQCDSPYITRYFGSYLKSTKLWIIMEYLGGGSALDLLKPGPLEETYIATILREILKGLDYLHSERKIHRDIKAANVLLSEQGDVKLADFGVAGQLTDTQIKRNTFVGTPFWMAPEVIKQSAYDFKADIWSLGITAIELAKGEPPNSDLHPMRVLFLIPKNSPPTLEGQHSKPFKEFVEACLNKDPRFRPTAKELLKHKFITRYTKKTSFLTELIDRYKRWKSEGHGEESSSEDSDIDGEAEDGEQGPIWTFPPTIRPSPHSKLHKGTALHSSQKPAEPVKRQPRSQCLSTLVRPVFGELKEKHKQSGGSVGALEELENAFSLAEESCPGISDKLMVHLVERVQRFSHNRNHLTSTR

CN1C[C@H](Nc2nc3cc[nH]c3c(=O)n2C)C[C@H](c2ccc3c(c2)OCCO3)C1
inactive: inhibition [1] | inhibition [2] | inhibition [3] | inhibition [4] | inhibition (Homo sapiens [5]) | inhibition [6] | inhibition [7] | inhibition [8] | Activity [9] | Activity [10] | inhibition [11] | inhibition [12] | inhibition [13] | inhibition [14] | inhibition [15] | inhibition [16] | inhibition [17] | inhibition [18] | inhibition [19] | inhibition [20] | inhibition (Homo sapiens [21]) | inhibition [22] | inhibition [23]
